Compound activity (PubChem BioAssay)
pPAFAH FP inh – pPAFAH enzyme inhibitors, primary screen, biochemical, fluorescence polarization, human | Platelet-activating factor acetylhydrolase (Homo sapiens), Q13093 | recombinant pPAFAH, FP-rhodamine probe fluorescence polarization | inhibition, % at 3.39 µM | 330,000 compounds, 1.5% hits;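 active = inhibition above the mean inhibition across the screen plus 3 SD, cut at about 25% in these data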;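 note: inhibitors block binding of the rhodamine activity-based probe so polarization drops; 0% = enzyme with DMSO and 100% = wells lacking pPAFAH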
PAFAH2 FP inh – PAFAH2 enzyme inhibitors, primary screen, biochemical, fluorescence polarization, human | inhibition, % at 3.39 µM | recombinant PAFAH2, FP-rhodamine activity probe | 340,000 compounds, 0.99% hits | Platelet-activating factor acetylhydrolase 2, cytoplasmic (Homo sapiens), Q99487 | AID 492956, 2010;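 active = inhibition above the mean over all tested compounds plus 3 SD, cut at about 30% in these data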;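 note: inhibitors block probe labeling of enzyme so polarization drops; 0% = enzyme with DMSO and 100% = wells lacking PAFAH2 protein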
PAFAH1B3 inh – PAFAH1B3 enzyme inhibitors, primary screen, biochemical, fluorescence polarization, human; Platelet-activating factor acetylhydrolase IB subunit alpha1 (Homo sapiens), Q15102; recombinant PAFAH1B3, FP-rhodamine probe; inhibition, % at 3.39 µM; 340,000 compounds, 0.28% hits;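 active = inhibition above the screen-wide average of all tested compounds plus 3 SD, cut at about 25% in these data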;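 note: 0% = enzyme with DMSO only and 100% = wells lacking PAFAH1B3 protein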
PAFAH1B2 FP inh – PAFAH1B2 enzyme inhibitors, primary screen, biochemical, fluorescence polarization, human; Platelet-activating factor acetylhydrolase IB subunit alpha2 (Homo sapiens), P68402; recombinant PAFAH1B2, FP-rhodamine activity probe; inhibition, % at 3.39 µM; 340,000 compounds, 1.2% hits; AID 492953, 2010;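 active = inhibition above the mean of all tested compounds plus 3 SD, cut at about 24% in these data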;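 note: 0% = enzyme with DMSO and 100% = wells lacking PAFAH1B2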
HTRA1 inhibitor – HTRA1 serine protease inhibitors, primary screen, biochemical, fluorescence polarization, HTS; Q92743; recombinant HTRA1, FP-rhodamine activity-based probe; inhibition, % at 5.96 µM; 340,000 compounds, 0.5% hits; in the data active = inhibition above about 36%;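 note: 0% = enzyme with DMSO and 100% = wells lacking enzyme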
mABHD4 FP – ABHD4 inhibitors, primary screen, biochemical, fluorescence polarization, mouse; AID 720543, 2013; 370,000 compounds, 0.54% hits; purified mABHD4, FP-Rh probe fluorescence polarization; (Lyso)-N-acylphosphatidylethanolamine lipase (Mus musculus), Q8VD66; inhibition, % at 8.92 µM;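 active = inhibition exceeding the mean over every tested compound plus 3 SD, cut at about 30% in these data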;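 note: 0% = plate median of compound wells and 100% = S159A mutant with DMSO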
Target sequence (Q8VD66 whole entry, looked up): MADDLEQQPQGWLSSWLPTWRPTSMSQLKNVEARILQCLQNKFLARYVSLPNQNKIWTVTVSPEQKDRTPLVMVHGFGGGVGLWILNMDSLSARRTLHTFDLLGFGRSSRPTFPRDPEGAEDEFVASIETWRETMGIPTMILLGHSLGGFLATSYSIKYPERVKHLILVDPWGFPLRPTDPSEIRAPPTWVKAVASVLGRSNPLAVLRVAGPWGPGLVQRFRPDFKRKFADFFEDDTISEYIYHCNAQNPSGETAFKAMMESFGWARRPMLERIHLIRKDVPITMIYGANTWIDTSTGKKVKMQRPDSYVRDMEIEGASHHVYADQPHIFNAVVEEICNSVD
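system = mouse ABHD4 enzyme, wild type | medium = HEPES pH 7.0, NaCl, Pluronic buffer | also added = FP-Rh probe | incubation = Enzyme–compound pre-incubation 45 min, then probe 60 min, both 25 °C | technique = fluorescence polarization, excitation 525 nm, emission 598 nm, BODIPY TMR filters | controls = S159A mutant high control, sample median low control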
Numbers without * were called inactive; . = not tested or not shown. In the library only some 2.8% were active in any assay of this set; here they are far more common.

SMILES	pPAFAH FP inh	PAFAH2 FP inh	PAFAH1B3 inh	PAFAH1B2 FP inh	HTRA1 inhibitor	mABHD4 FP
CN=C1S/C(=C/c2cc(C)n(-c3cc(C)ccc3OC)c2C)C(=O)N1C	.	.	.	.	.	5
CC(NC(=O)c1cc(S(=O)(=O)N2CCOCC2)ccc1N1CCCC1)c1ccc(Cl)c(Cl)c1 (configuration not stated)	28*	10	4	-1	-8	7
CC(NC(=O)COC(=O)c1cccnc1Cl)C12CC3CC(CC(C3)C1)C2 (configuration not stated)	2	45*	2	51*	12	-7
Cc1cccc(NC(=O)CCS(=O)(=O)c2ccccc2)c1C	.	.	.	.	.	0
COC(=O)[C@]12C[C@H](CC(=O)NCC3CCCCC3)C(=O)N(CCc3ccc(OC)c(OC)c3)C1=C[C@H](COCc1ccccc1)O[C@@H]2C	.	.	.	.	.	-4
O=C(CCN1C(=O)/C(=C/c2ccccc2F)SC1=S)N[C@@H](CO)Cc1ccccc1	-2	3	1	38*	1	-9
C[C@H]1Cn2nnc(-c3ccccc3)c2Cn2c3ccccc3c(=O)n21	.	.	.	.	.	-5
CCN(C(=O)[C@@H]1CC(=O)O[C@@H]1c1ccccc1)c1ccccc1	.	.	.	.	.	-3
CC(C)N1CCCCC(NC(=O)c2cccc(C(F)(F)F)c2)C1=O (configuration not stated)	.	.	.	.	.	2
NC(=O)c1ccc(NC(=O)COC(=O)CCC2CCCCC2)cc1	3	-2	0	8	-7	-16
CCc1ccc2c(c1)NC(=O)C2(C)Cc1ccc(F)cc1 (configuration not stated)	.	.	.	.	.	24
O=C(COC(=O)c1c(F)cccc1F)NCc1cccs1	6	20	12	5	4	0
O=C(N[C@@H]1CCCc2c1cnn2-c1ccc(F)cc1F)c1ccccn1	.	.	.	.	.	-2
Cc1ccc2nc(Cl)c(/C=N/Nc3ccc(C(=O)O)cc3)cc2c1	30*	-4	10	4	-15	21
CC(C)Cn1c2ccccc2c2cc(C(=O)O)ccc21	3	2	3	29*	-8	-13
CC(=O)c1ccc(NC(=O)COC(=O)c2ccccc2Sc2ccccc2C#N)cc1	-1	8	8	0	-9	-18
N/C(=C\C(=O)c1cc(Cl)ccc1O)C(Cl)(Cl)Cl	4	15	79*	0	-13	-25
Cc1[nH]c2ccccc2c1C(=O)C(=O)NC1CC1	28*	1	3	3	9	4
CCOC(=O)CSc1nnc(Cc2ccccc2)n1-c1ccc(C)cc1	32*	8	1	7	-2	-2
O=S1(=O)c2c(cccc2N2CC[C@H](O)C2)OCCCN1C1CC1	.	.	.	.	.	3
Cc1cc(Oc2ncccc2[N+](=O)[O-])c2cc(Cl)ccc2n1	26*	-1	2	-1	-5	-7
CC(=NNC(=O)c1ccncc1)c1ccccc1O	.	-2	10	4	9	0
Cc1ccc(C(=O)c2ccccc2C(=O)OCC(=O)NCCc2ccccc2)cc1	4	9	5	7	-18	1
COc1ccc2[nH]c3c(N4CCc5ccccc5C4)ncnc3c2c1	33*	10	15	10	-5	36*
CN(C(=O)COC(=O)c1cc(NS(=O)(=O)c2cc([N+](=O)[O-])ccc2Cl)ccc1O)C1CCCCC1	10	17	9	26*	-6	-7
Cc1ccc(-c2csc(Cc3nc(-c4ccc5c(c4)CCC(=O)N5)cs3)n2)cc1	26*	10	11	3	-28	0
